According to ChEMBL document CHEMBL3045934, “Acaricidal activity of constituents identified in Foeniculum vulgare fruit oil against Dermatophagoides spp. (Acari: Pyroglyphidae)” (J Agric Food Chem, 2004):

Experiments:
[1] = tested on: Dermatophagoides pteronyssinus; assay: Ratio of benzyl benzoate LD50 to compound LD50 for 7 to 10 day-old Dermatophagoides pteronyssinus adult after 24 hr by microscopy; assay type: functional
[2] = tested on: Dermatophagoides pteronyssinus; assay: Acaricidal activity against 7 to 10 day-old Dermatophagoides pteronyssinus adult after 24 hr by microscopy; assay type: functional
How it was run: (§1)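 Mites exposed by direct contact in a lidded container, held at 25 ± 1 °C, 75% relative humidity, in darkness. Mortality scored 24 h after treatment under a binocular microscope (20×). Untreated controls run alongside. Three replicates per treatment. LD50 derived by probit analysis.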

Dermatophagoides farinae [3] = assay: Ratio of benzyl benzoate LD50 to compound LD50 for 7 to 10 day-old Dermatophagoides farinae adult after 24 hr by microscopy; assay type: functional
Dermatophagoides farinae [4] = assay: Acaricidal activity against 7 to 10 day-old Dermatophagoides farinae adult after 24 hr by microscopy; assay type: functional; how it was run: as §1
[5] = Acute toxicity in po dosed Rattus norvegicus (rat); assay type: organism-based; conditions: in vivo

Row | SMILES | Ratio [1] | LD50 [2] | Ratio (Dermatophagoides farinae [3]) | LD50 (Dermatophagoides farinae [4]) | LD50 [5]
1 | COc1ccc(C=O)cc1 | 6.7 | 10.1 mg/m2 | 7.9 | 11.3 mg/m2 | 
2 | CC1(C)C(=O)[C@@]2(C)CCC1C2 [(+)-FENCHONE] | 1.6 | 43.2 mg/m2 | 2.3 | 38.9 mg/m2 | 
3 | CC1(C)C(=O)[C@]2(C)CCC1C2 [(-)-FENCHONE] | 1.4 | 48.7 mg/m2 | 2.1 | 41.8 mg/m2 | 
4 | O=C(OCc1ccccc1)c1ccccc1 [BENZYL BENZOATE] |  | 67.5 mg/m2 |  | 89.2 mg/m2 | 
5 | C=CCc1ccc(OC)cc1 [ESTRAGOLE] | 0.2 | 389.9 mg/m2 | 0.2 | 413.3 mg/m2 | 
6 | CC12CCC(C1)C(C)(C)C2=O (centres undefined) [FENCHONE] |  |  |  |  | 6160 mg/kg
